# Shown are actives, neighbours in structure and some others; about 2.4% of the full set was active somewhere.
# MT stabilize HCS: microtubule stabilizers in HeLa cells, primary screen, imaging, high-content imaging; HeLa tubulin immunostaining HCS, 24 h; share of cells brighter than vehicle mean+2SD; % tubulin-high responders, % at 10 µM; hit rate 0.83% among 200,000; AID 2205, 2009;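 active = plate Z-score above 3 for both tubulin-high and condensed-nucleus cell shares, with cell loss under 80%, at 10 µM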;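 also: anti alpha tubulin signal scored within the nucleus-defined area of each cell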
# EP2 mod: EP2 receptor modulators, cAMP readout, primary screen, cell-based, HTRF cAMP, PGE2 stimulation; EP2-expressing cells, cAMP HTRF FRET, PGE2 co-stimulation; induction, % at 25 µM; hit rate 0.83% among 260,000;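 active = compounds whose cAMP rise, as percent of the full-agonist control response, exceeds 60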;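 also: rat C6 glioma line stably carrying human EP2 under a CMV promoter; the protocol text gives 20 µM as final concentration; 100% = response of wells given 1 µM PGE2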
# Target sequence (P43116 whole entry, looked up): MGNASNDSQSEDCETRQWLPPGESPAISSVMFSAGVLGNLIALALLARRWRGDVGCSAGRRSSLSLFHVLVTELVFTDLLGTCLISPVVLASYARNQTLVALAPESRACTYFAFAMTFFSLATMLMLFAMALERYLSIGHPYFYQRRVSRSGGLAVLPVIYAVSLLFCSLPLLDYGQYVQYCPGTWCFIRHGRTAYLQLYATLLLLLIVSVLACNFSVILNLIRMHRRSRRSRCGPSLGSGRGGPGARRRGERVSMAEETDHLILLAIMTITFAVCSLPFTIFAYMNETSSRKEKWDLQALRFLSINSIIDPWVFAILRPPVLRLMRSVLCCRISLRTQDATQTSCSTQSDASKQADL
# TbHK1 inh: Trypanosoma brucei hexokinase 1 inhibitors, primary screen, biochemical, G6PDH-coupled NADH absorbance, MLSCN library | inhibition, % at 10 µM | hexokinase 1 [Trypanosoma brucei] | AID 1430, 2008 | recombinant TbHK1, G6PDH-coupled NADH A340 | hit rate 0.11% among 220,000;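 active = inhibition of 50% or more in the single-dose primary screen; inactive = inhibition below 50%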
# b-catenin transl: modulators of beta-catenin nuclear translocation, primary screen, imaging, HeLa cells, immunofluorescence, high-content; nuclear translocation activity, % at 5 µM; hit rate 0.3% among 190,000; AID 1665, 2009;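 active = nuclear translocation activity above 50% at 5 µM, with a well cell count of 50 or more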;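 also: per-cell ratio of nuclear to cytoplasmic median beta-catenin stain intensity; plate controls were DMSO negative control for no effect and GSK-3 inhibitor IX positive control for full effect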
#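 Test system: human HeLa cells, endogenous beta-catenin. Times: 24 h compound exposure, 37°C. Measured by: beta-catenin immunofluorescence imaging with DAPI.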
# HMGR II inh: inhibitors of E. faecalis class II HMGR, primary screen, biochemical, Enterococcus faecalis. inhibition, % at 10 µM. purified E. faecalis HMGR, NADPH absorbance 340 nm kinetic. hit rate 0.41% among 190,000. HMG-CoA reductase (Enterococcus faecalis, mvaE);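 active = inhibition above a set limit, the median over all tested compounds plus 3 SD, cut at about 9.5% in these data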;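 also: enzyme runs in reverse so mevalonate oxidation gives rising NADPH absorbance; 0% = complete reaction with DMSO and 100% = background rate lacking mevalonate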
# PGE2 EP2 inh: human EP2 receptor antagonists, primary screen, TR-FRET cAMP, C6 glioma cells; Prostaglandin E2 receptor EP2 subtype (Homo sapiens), P43116; C6 glioma cells expressing human EP2; cells stimulated with saturating PGE2; inhibition, % at 25 µM; hit rate 0.52% among 260,000; AID 1422, 2008;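 active = percent inhibition above 40 after rounding to a whole number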;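 also: rat C6 glioma host cells with rolipram phosphodiesterase inhibitor present; the protocol text gives 20 µM as final concentration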
# The depositor's hits bear a star; . = no result shown.
SMILES,MT stabilize HCS,EP2 mod,TbHK1 inh,b-catenin transl,HMGR II inh,PGE2 EP2 inh
CCOc1ccc2[nH]c(=O)c(CN(CC3CCCO3)C(=S)NC3CCCCC3)cc2c1 (stereo not given),.,69.8*,.,.,.,12.7
Brc1c(NC2=NCCN2)ccc2nccnc12,3.0,20.3,-10.7,.,17.8*,16.6
Cc1cccc(C2(O)CCN(C(=O)CCn3nc(C)c(C)c3C)CC2)c1,.,-9.8,.,.,.,3.4
COc1ccc2[nH]c3c(N4CCN(Cc5ccc6c(c5)OCO6)CC4)ncnc3c2c1,20.6*,-80.0,-16.2,4.1,-3.3,60.5*
COc1ccc2[nH]c3c(c2c1)CCNC3C1CC=C(C)CC1 (stereo not given),9.3*,-74.6,10.4,51.4*,4.2,9.5
COc1ccccc1OCCn1c(=O)sc2ccccc21,1.0,13.1,4.6,.,4.5,6.4
CC(CCC(=O)O)(c1cc(Br)c(O)c(Br)c1)c1cc(Br)c(O)c(Br)c1,.,48.5,.,.,.,39.7*
O=c1[nH]c(-c2cccnc2)nc2sc(-c3ccccc3)cc12,20.1*,-33.3,-22.7,120.3*,7.4,1.9
Cc1[nH]nc2c1C(c1ccc(O)cc1)C1=C(CC(C)(C)CC1=O)N2 (stereo not given),5.5,23.7,-30.6,-1.7,-2.4,5.2
COc1ccc(OC)c(NC(=O)CSc2ncc(-c3ccc(F)cc3)[nH]2)c1,.,-34.6,.,.,.,6.6
COc1cccc(/C=N/N2CCN(C3c4ccccc4-c4ccccc43)CC2)c1O,.,65.5*,-17.9,-0.3,.,8.7
O=C(O)c1ccc(NC(=S)NC(=O)c2ccc(-c3ccccc3)cc2)cc1,2.2,-88.8,-8.6,2.1,-0.1,66.3*
CCN(CC)c1ccc(/C=N/NC(=O)c2ccc(Br)o2)cc1,33.5*,-39.2,-23.8,.,-3.2,10.4
CCOc1ccc(OCC)c(NC(=O)CSc2nc(C)nc3sc(C)c(C)c23)c1,.,41.9,.,.,.,10.2
C/C(=N\NC(=O)c1cccc(F)c1)c1ccc(Br)s1,34.1*,1.4,0.6,22.2,-13.0,5.8
C=C[C@@H](C1=CC(=O)C(OC)=C(OC)C1=O)c1ccccc1,.,-31.8,.,.,.,120.1*
Cc1occc1-c1nn(C2CCN(C(=O)C(C)c3ccccc3)CC2)c(=O)o1 (stereo not given),.,-31.2,.,.,.,5.3
COc1ccc(C2(C(=O)NC(C)c3nc(-c4ccncc4)n[nH]3)CC2)cc1 (stereo not given),.,-15.5,.,.,.,4.8
C=C(C)CC(Nc1ccco1)c1ccccc1C (stereo not given),.,61.2*,.,.,.,5.3
CSc1ccc(-n2c(=O)[nH]c3c(C(N)=O)nc(C)nc32)cc1,.,-13.0,.,.,.,.
Nc1ncnc2nc(-c3ccc(C[P+](c4ccccc4)(c4ccccc4)c4ccccc4)cc3)[nH]c12,.,25.3,.,.,.,40.5*
CC1=NOC(=O)/C1=C\c1ccc(-c2ccc(Br)cc2)o1,1.2,-69.0,15.7,0.8,0.8,76.5*
O=C(CCn1c(=O)oc2ccccc21)N1CCN(c2ccccc2Cl)CC1,44.2*,19.7,2.6,-0.5,0.0,5.4
O=C(NC(=S)N(CC1CCC1)CC1CCCO1)c1cccc([N+](=O)[O-])c1 (stereo not given),1.3,17.9,-8.2,1.2,13.7*,7.2
O=C(Nc1ccccc1N(C(=O)c1ccco1)S(=O)(=O)c1cccs1)c1ccco1,11.4*,35.9,-4.5,.,-0.2,10.3
SMILES,MT stabilize HCS,EP2 mod,TbHK1 inh,b-catenin transl,HMGR II inh,PGE2 EP2 inh
CCn1c(N2CCC(C(=O)NC3CCCC3)CC2)nc2ccccc21,.,62.8*,.,.,.,.
c1cc2c(cnc3cscc32)s1,3.4,-48.2,-5.9,-0.7,-5.7,42.2*
CC1(C)CC(C)(c2ccc(O)cc2O)N(c2cccc(Cl)c2)C(=S)N1 (stereo not given),4.5,-6.8,-2.4,2.8,10.6*,10.2
O=C(Nc1ccc(C(=O)O)cc1)/C(=C/c1cccc(Br)c1)NC(=O)c1ccco1,4.6,62.7*,-1.7,-3.6,-1.1,4.8
COc1ccc(OC)c(-c2csc(N(C)C(=O)COc3ccc(C)cc3)n2)c1,.,32.4,.,.,.,53.9*
Cn1c(N2CCC(C(=O)NCCc3ccc(F)cc3)CC2)nc2ccccc21,.,-95.3,.,.,.,6.1
C[C@H](CCC(=O)O)[C@H]1CC[C@H]2[C@@H]3CC[C@@H]4C[C@H](O)CC[C@]4(C)[C@H]3C[C@H](O)[C@]12C,.,.,.,.,.,11.7
O=C(Nc1ccc(Cl)cc1C(F)(F)F)C(Sc1nnc(-c2cccs2)o1)c1ccccc1 (stereo not given),14.3*,3.4,0.1,32.7,-8.7,5.8
COc1ccc(NC(=O)CSc2nc3ccccc3c3nc4ccccc4n23)cc1,25.0*,18.6,-4.6,27.5,1.2,8.9
O=C(CSc1nc2ccccc2c2nc3ccccc3n12)NCc1ccco1,2.8,-7.3,-8.7,2.9,-0.2,9.8
O=C(O)c1ccc(CSc2nnc(-c3ccccc3)n2-c2ccccc2)cc1,.,25.4,3.4,-0.3,.,7.9
O=C(O)CC(CCc1ccccc1)OC1OC(CO)C(O)C(O)C1O (stereo not given),.,30.7,72.8*,0.1,.,25.5
CC(=O)c1ccc(NC(=O)CSc2nnnn2C2CCCCC2)cc1,.,-21.6,.,.,.,21.8
COC(=O)c1ccccc1NC(=O)CN(c1cc(OC)ccc1OC)S(C)(=O)=O,1.2,20.1,-3.1,1.1,0.1,9.9
O=S(=O)(O)c1cc(N=Nc2cccc3ccccc23)c(O)c2ncccc12,.,-2.6,.,.,.,37.8
CCn1c(CNc2ccccc2Cl)n[nH]c1=S,.,-11.2,.,.,.,6.6
CC(C)[C@@H](Cn1nc(C2CC2)ccc1=O)NC(=O)C1(c2ccccc2)CCCCC1,.,-8.1,.,.,.,.
Cc1cc2nc(CCN3CCOCC3)n(S(=O)(=O)c3ccc(C(C)(C)C)cc3)c2cc1C,3.4,61.4*,-14.5,0.2,3.5,1.9
CC(C)(C)n1nnnc1C(c1ccc(Cl)cc1)N1CCCc2ccccc21 (stereo not given),2.8,42.7,-0.2,1.8,-1.8,3.1
CCCn1c(SCC(=O)Nc2c(C)cc(C)cc2C)nnc1-c1ccco1,.,-14.7,.,.,.,4.7
CC[C@H](Cn1ncc2ccccc2c1=O)NC(=O)Cc1nn(CC)c(=O)c2ccccc12,.,-32.6,.,.,.,.
COc1ccccc1C1(NC(=O)c2cccc(N3CCCCS3(=O)=O)c2)CCCC1,.,-17.6,.,.,.,1.8
Cc1cc2n(n1)C(c1ccc(O)c(O)c1)Nc1ccccc1-2 (stereo not given),.,-34.2,.,.,.,6.1
O=C(CSc1nnc(-c2ccco2)n1Cc1ccccc1)N1CCOCC1,.,-5.0,.,.,.,9.9
